In general, IC50 refers to the concentration needed to halve the response being measured. Read a low IC50 as greater potency in that assay. As a reminder, the inhibition is how much of the control response was suppressed.

This note sets out measurements from ChEMBL document CHEMBL2311385, “Enhancing macrocyclic diterpenes as multidrug-resistance reversers: structure-activity studies on jolkinol D derivatives” (J Med Chem, 2013).

Molecules are shown by their SMILES.

Data set [1] addresses T1, ATP-dependent translocase ABCB1 (Homo sapiens, UniProt P08183). Description: Inhibition of human Pgp expressed in mouse L5178Y cells assessed as potentiation of doxorubicin-induced cytotoxicity after 48 hrs by MTT assay. The class given is cell-based. In outline: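 Checkerboard combination with doxorubicin (14.7–0.1 μM) across one axis and 2-fold dilutions of modifier on the other, at a fixed drug ratio. MDR L5178Y cells seeded at 2 × 10^5 cells/mL and incubated 48 h, growth read by MTT. Combination index from the Chou–Talalay median-effect equation at 50% inhibition, using the best combination ratio. CI <1 synergy, =1 additivity, >1 antagonism.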

The test system of data set [2] is L5178Y. The data set can be described thus: Toxicity against chemoresistant mouse L5178Y cells expressing human MDR1 gene at >40 uM after 10 mins by flow cytometric analysis. The class given is cell-based. The method in brief: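 Toxicity during the rhodamine-123 accumulation assay, tested at 2, 20, 40 and 80 μM, was judged from shifts in flow-cytometric forward scatter and side scatter.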
Background: A flow cytometer gives signals particle by particle.

The target in data set [3] is T1, ATP-dependent translocase ABCB1. The data set can be described thus: Inhibition of human Pgp-mediated rhodamine 123 efflux expressed in mouse L5178Y cells assessed as fluorescence activity ratio at 20 uM after 10 mins by flow cytometric analysis. The class given is cell-based. The method in brief: (§1)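 PAR and MDR L5178Y cells at 2 × 10^6 cells/mL in serum-free McCoy's 5A, compound at 2 or 20 μM. Verapamil 22 μM as positive control, DMSO 2% as solvent control. After 10 min at room temperature, rhodamine-123 added (5.2 μM final) for 20 min at 37 °C. Cells washed twice, resuspended in PBS, and mean FL-1 of 20 000 cells read by flow cytometry. FAR = (MDR treated/untreated)/(PAR treated/untreated).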

The target is the same in data set [4]. The data set can be described thus: Inhibition of human Pgp-mediated rhodamine 123 efflux expressed in mouse L5178Y cells assessed as fluorescence activity ratio at 2 uM after 10 mins by flow cytometric analysis. Type of data set: cell-based. The method in brief:
as §1

In data set [5] the test system is L5178Y. The data set can be described thus: Cytotoxicity against chemoresistant mouse L5178Y cells expressing human MDR1 gene after 72 hrs by MTT assay. Type of data set: ADME, cell-based. In outline: (§2)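 L5178Y parental and human MDR1-transfected mouse T-cell lymphoma cells grown in McCoy's 5A with 10% heat-inactivated horse serum at 37 °C, 5% CO2. Cells seeded at 1 × 10^5/mL and given 2-fold serial dilutions in duplicate wells for 72 h. MTT added for 4 h, then SDS overnight, OD 550 nm (ref 630). IC50 from curve fitting over three independent experiments. Selectivity index = IC50(PAR)/IC50(MDR).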
(In general: Formazan colour is commonly taken as a measure of viable cells.)

Data set [6] concerns L5178Y. The data set can be described thus: Cytotoxicity against chemosensitive mouse L5178Y cells after 72 hrs by MTT assay. Type of data set: cell-based. In outline: as §2
Data set [7] deals with P-glycoprotein 1 / MDR1 (Homo sapiens). Description: Selectivity index, ratio of IC50 for chemosensitive mouse L5178Y cells to IC50 for chemoresistant mouse L5178Y cells expressing human MDR1 gene.
The target in data set [8] is P-gp (ABCB1) (Homo sapiens, UniProt P08183). The data set can be described thus: Inhibition of human Pgp expressed in mouse L5178Y cells assessed as reversal of chemoresistance at 20 uM after 10 mins by flow cytometric analysis. Type of data set: cell-based. The method in brief: (§3)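 MDR L5178Y cells preincubated 10 min with compound, then loaded with rhodamine-123 (5.2 μM final) for 20 min at 37 °C and read by flow cytometry. The percentage of cells reverted to a chemosensitive phenotype was obtained by Overton cumulative histogram subtraction, channel by channel.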

Data set [9] has as its target T1, ATP-dependent translocase ABCB1. The data set can be described thus: Inhibition of human Pgp-mediated rhodamine 123 efflux expressed in mouse L5178Y cells assessed as reversal of chemoresistance after 10 mins by flow cytometric analysis. The class given is cell-based. In outline:
as §3

T1 sequence (P08183 whole entry): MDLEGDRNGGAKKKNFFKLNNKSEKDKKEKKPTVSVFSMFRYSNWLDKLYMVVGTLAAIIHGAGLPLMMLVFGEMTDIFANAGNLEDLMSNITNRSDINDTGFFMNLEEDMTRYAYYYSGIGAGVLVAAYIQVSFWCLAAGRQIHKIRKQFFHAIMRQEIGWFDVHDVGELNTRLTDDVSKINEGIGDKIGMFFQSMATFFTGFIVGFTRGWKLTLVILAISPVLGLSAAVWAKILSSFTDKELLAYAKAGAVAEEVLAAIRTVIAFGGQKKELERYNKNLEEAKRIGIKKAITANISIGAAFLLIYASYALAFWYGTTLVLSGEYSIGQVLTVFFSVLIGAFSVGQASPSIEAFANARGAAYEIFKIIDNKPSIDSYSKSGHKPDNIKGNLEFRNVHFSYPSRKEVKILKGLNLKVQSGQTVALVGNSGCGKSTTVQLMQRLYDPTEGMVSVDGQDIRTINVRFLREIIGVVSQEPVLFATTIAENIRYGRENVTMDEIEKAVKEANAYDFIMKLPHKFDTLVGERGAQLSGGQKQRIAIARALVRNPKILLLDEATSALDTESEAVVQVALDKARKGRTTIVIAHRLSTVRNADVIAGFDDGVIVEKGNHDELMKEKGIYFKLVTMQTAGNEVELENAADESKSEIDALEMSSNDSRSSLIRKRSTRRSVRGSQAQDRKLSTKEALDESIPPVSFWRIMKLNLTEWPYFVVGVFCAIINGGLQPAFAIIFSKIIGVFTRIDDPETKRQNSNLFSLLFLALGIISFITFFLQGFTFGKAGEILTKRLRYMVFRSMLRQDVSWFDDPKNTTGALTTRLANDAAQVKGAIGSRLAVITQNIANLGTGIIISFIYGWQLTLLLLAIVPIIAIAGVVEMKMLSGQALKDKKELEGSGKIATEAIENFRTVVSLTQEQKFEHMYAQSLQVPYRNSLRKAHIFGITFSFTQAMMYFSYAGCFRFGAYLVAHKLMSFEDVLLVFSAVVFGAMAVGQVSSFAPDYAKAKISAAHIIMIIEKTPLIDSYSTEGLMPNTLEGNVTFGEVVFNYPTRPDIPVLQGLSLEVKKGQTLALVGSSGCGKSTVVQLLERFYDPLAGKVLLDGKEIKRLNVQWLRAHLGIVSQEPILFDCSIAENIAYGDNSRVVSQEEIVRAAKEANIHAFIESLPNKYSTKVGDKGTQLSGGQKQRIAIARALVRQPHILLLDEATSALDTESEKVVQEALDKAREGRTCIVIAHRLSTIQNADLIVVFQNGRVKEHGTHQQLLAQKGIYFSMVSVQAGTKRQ
Chain of P-gp (ABCB1) (P08183 whole entry): as above

With `CCC(=O)O[C@H]1[C@@H](C)C[C@]2(OC(C)=O)C(=O)/C(C)=C/[C@@H]3[C@H](CC/C(C)=C/[C@@H]12)C3(C)C` [JOLKINOATE B], the CI in data set [1] is on record as 0.34. In data set [2], the Activity entry was “Toxic”. Also, the values for the Ratio in data set [3] and in data set [4] were 30.64 and 2.95, respectively. In addition, the IC50 in data set [5] amounted to 22.2 µM; in data set [6], 18.3 µM. Also, the selectivity ratio in data set [7] stood at 0.8.
Take `CCCCCCCCCCCC(=O)O[C@H]1[C@@H](C)C[C@]2(OC(C)=O)C(=O)/C(C)=C/[C@@H]3[C@H](CC/C(C)=C/[C@@H]12)C3(C)C` [JOLKINOATE D]: the CI in data set [1] was 2.02. The Ratio is 25.69 in data set [3] and 1.74 in [4]. In addition, the figures for the IC50 in data set [5] and in [6] were 60.3 µM and 38.7 µM, respectively. Besides, the selectivity ratio in [7] was found to be 0.6.
On to `CC(=O)O[C@]12C[C@H](C)[C@H](OC(=O)c3ccccc3)[C@@H]1/C=C(\C)CC[C@H]1[C@@H](/C=C(\C)C2=O)C1(C)C` [JOLKINOATE I], for which, in [1], the CI came out at 0.35. The inhibition at 10 min, 20 µM in [8] is 70.2%. Further, the Ratio in data set [3] is on record as 84.22; in data set [4], 24.15. Moreover, the “inhibition (INH)” value in data set [9] is listed as “Dose-dependent effect”. Further, the values for the IC50 in data set [5] and in data set [6] were 33.1 µM and 34.7 µM, respectively. For the same molecule, the selectivity ratio in [7] was 1.
Turning to `CCCC(=O)O[C@H]1[C@@H](C)C[C@]2(OC(C)=O)C(=O)/C(C)=C/[C@@H]3[C@H](CC/C(C)=C/[C@@H]12)C3(C)C` [JOLKINOATE C], the CI in data set [1] amounted to 0.39. The Activity result in [2] is recorded as “Toxic”. Also, the Ratio came out at 107.89 in [3] and 5.15 in data set [4]. Moreover, the IC50 in data set [5] is 26.8 µM; in data set [6] it was 24 µM. Moreover, the selectivity ratio in [7] stood at 0.9.
As to `CCCCC(CC)C(=O)O[C@H]1[C@@H](C)C[C@]2(OC(C)=O)C(=O)/C(C)=C/[C@@H]3[C@H](CC/C(C)=C/[C@@H]12)C3(C)C` (stereo not given in full) [JOLKINOATE G], the CI in data set [1] is recorded as 0.31. Besides, the Activity result in [2] is “Toxic”. Moreover, the Ratio was 52.66 in [3] and 10.55 in [4]. Moreover, the IC50 in data set [5] was determined as 48.9 µM; in data set [6] it was 20.6 µM. Besides, the selectivity ratio in data set [7] is 0.4.
Take `CCCC(C)C(=O)O[C@H]1[C@@H](C)C[C@]2(OC(C)=O)C(=O)/C(C)=C/[C@@H]3[C@H](CC/C(C)=C/[C@@H]12)C3(C)C` (stereo not given in full) [JOLKINOATE E]: the CI in data set [1] is 0.23. Further, the Activity entry in data set [2] is “Toxic”. Besides, the Ratio in [3] stood at 12.13; in data set [4], 7.14. The 50% inhibitory concentration (IC50) was 18.8 µM in [5] and 17.2 µM in [6]. Also, in data set [7], the selectivity ratio turned out to be 0.9.
As to `COc1ccc(C(=O)O[C@H]2[C@@H](C)C[C@]3(OC(C)=O)C(=O)/C(C)=C/[C@@H]4[C@H](CC/C(C)=C/[C@@H]23)C4(C)C)cc1` [JOLKINOATE K], the CI in data set [1] amounted to 0.3. For the same molecule, the inhibition at 10 min, 20 µM in [8] was 95%. Moreover, the Ratio was 109.17 in data set [3] and 28.09 in [4]. The “inhibition (INH)” value in [9] is given as “Dose-dependent effect”. In addition, the IC50 is 32.7 µM in data set [5] and 21.7 µM in data set [6]. Further, the selectivity ratio in data set [7] came out at 0.7.
For the molecule `CC(=O)O[C@]12C[C@H](C)[C@H](OC(=O)c3ccc(C)cc3)[C@@H]1/C=C(\C)CC[C@H]1[C@@H](/C=C(\C)C2=O)C1(C)C` [JOLKINOATE J], in data set [1], the CI is recorded as 0.26. Further, the Ratio was determined as 56.88 in [3] and 21.11 in data set [4]. In data set [9], the “inhibition (INH)” value is “Dose-dependent effect”. Further, the values for the IC50 in data set [5] and in [6] were 45.1 µM and 41.2 µM, respectively. The selectivity ratio in data set [7] was 0.9.
`C/C1=C\[C@H]2[C@@H](O)[C@@H](C)C[C@]2(O)C(=O)/C(C)=C/[C@@H]2[C@H](CC1)C2(C)C` [JOLKINODIOL]: the CI in data set [1] was found to be 0.65. Besides, the figures for the Ratio in [3] and in [4] were 3.38 and 0.84, respectively. The values for the IC50 in data set [5] and in data set [6] were 48.9 µM and 36.4 µM, respectively. Moreover, the selectivity ratio in [7] is 0.7.
For the molecule `CC(=O)O[C@]12C[C@H](C)[C@H](O)[C@@H]1/C=C(\C)CC[C@H]1[C@@H](/C=C(\C)C2=O)C1(C)C` [JOLKINOL D], the CI in [1] worked out at 0.26. Moreover, the Ratio turned out to be 0.92 in [3] and 0.79 in data set [4]. Moreover, the figures for the IC50 in data set [5] and in data set [6] were 99.7 µM and 89.9 µM, respectively. Also, in data set [7], the selectivity ratio was determined as 0.9.
For the molecule `CC(=O)O[C@]12C[C@H](C)[C@H](OS(=O)(=O)c3ccccc3)[C@@H]1/C=C(\C)CC[C@H]1[C@@H](/C=C(\C)C2=O)C1(C)C` [JOLKINOATE M], the CI in [1] is given as 0.21. Also, the Ratio stood at 52.77 in [3] and 16.06 in data set [4]. The “inhibition (INH)” value in data set [9] was “Dose-dependent effect”. The IC50 was found to be 15 µM in data set [5] and 12.1 µM in [6]. Further, the selectivity ratio in data set [7] is 0.8.
As to `CCC(CC)C(=O)O[C@H]1[C@@H](C)C[C@]2(OC(C)=O)C(=O)/C(C)=C/[C@@H]3[C@H](CC/C(C)=C/[C@@H]12)C3(C)C` [JOLKINOATE F], the CI in [1] came out at 0.25. In addition, the Activity result in data set [2] is recorded as “Toxic”. The Ratio is 77.25 in data set [3] and 4.99 in data set [4]. Besides, the IC50 in data set [5] was 14.7 µM; in data set [6], 14.3 µM. The selectivity ratio in data set [7] stood at 1.
As to `CC(=O)O[C@]12C[C@H](C)[C@H](OC(=O)c3cccc(C(F)(F)F)c3)[C@@H]1/C=C(\C)CC[C@H]1[C@@H](/C=C(\C)C2=O)C1(C)C` [JOLKINOATE L], the CI in data set [1] stood at 0.27. The Ratio came to 28.66 in data set [3] and 9.32 in [4]. Moreover, the values for the IC50 in [5] and in data set [6] were 52.6 µM and 44 µM, respectively. Moreover, the selectivity ratio in [7] turned out to be 0.8.
With `CC(=O)O[C@H]1[C@@H](C)C[C@]2(OC(C)=O)C(=O)/C(C)=C/[C@@H]3[C@H](CC/C(C)=C/[C@@H]12)C3(C)C` [JOLKINOATE A], in [1], the CI was determined as 0.18. Also, the Ratio is listed as 33.76 in [3] and 1.16 in data set [4]. The IC50 in data set [5] stood at 60.4 µM; in [6], 38.2 µM. Besides, the selectivity ratio in [7] came out at 0.6.
